ChEMBL document CHEMBL4257484, “Membrane-active antimicrobial poly(amino-modified alkyl) β-cyclodextrins synthesized via click reactions” (Medchemcomm, 2018)
≈ marks a conversion by molar mass, not a printed value. Bridge positions count the residues as written; N and C are the ends. Square brackets hold non-standard residues; d marks the D form. Peptide text beside a SMILES is read from it. * marks the point of attachment. Octanoyl(6-Me) = CCC(C)CCCCC(=O)*; Orn = NCCC[C@H](N)C(=O)O; Dab = NCC[C@H](N)C(=O)O

Legend:
[1] = tested on: Pseudomonas aeruginosa; test: Antibacterial activity against drug-sensitive Pseudomonas aeruginosa PAO1 after 20 hrs by liquid microdilution method; format: functional; details: PAO1, 20 h
Procedure, shortened: (§1)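 Two-fold serial dilutions of compound in Mueller–Hinton broth, inoculated with 1 × 10^4 cells and cultured at 37 °C for 20 h in microtiter wells.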

[2] = Hemolytic activity in rabbit RBC at 10 uM after 20 mins relative to control; format: ADME, cell-based, Oryctolagus cuniculus, Erythrocyte; details: rabbit red blood cells (erythrocytes), read-out: Activity
Procedure, shortened: (§2)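 Rabbit erythrocytes suspended in 150 mM NaCl/10 mM Hepes-NaOH, pH 7.4, at 0.5% hematocrit (final) and incubated with compound at 37 °C. The table footnote gives 20 min; the methods section gives 30 min. Hemolysis was read as absorbance at 540 nm, with 50 µM lysolecithin defining 100% hemolysis.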

[3] = tested on: Enterococcus faecium; test: Antibacterial activity against drug-resistant Enterococcus faecium MS29120 after 18 to 20 hrs by agar dilution method; format: functional
Procedure, shortened: (§3)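 Agar dilution per CLSI. Overnight broth cultures were diluted 100-fold, and one loopful (about 10^5 to 10^4 CFU) was spotted onto agar plates containing the CD. Growth was scored after 18–20 h at 37 °C. MIC values are in µM.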

[4] = Hemolytic activity in rabbit RBC at 50 uM after 20 mins relative to control; format: ADME, cell-based, Oryctolagus cuniculus, Erythrocyte; details: rabbit red blood cells (erythrocytes), read-out: Activity; procedure, shortened: as §2
[5] = tested on: Enterococcus faecalis; test: Antibacterial activity against drug-resistant Enterococcus faecalis MS29030 after 18 to 20 hrs by agar dilution method; format: functional; procedure, shortened: as §3
[6] = Hemolytic activity in rabbit RBC at 1 uM after 20 mins relative to control; format: ADME, cell-based, Oryctolagus cuniculus, Erythrocyte; details: rabbit red blood cells (erythrocytes), read-out: Activity; procedure, shortened: as §2
[7] = tested on: Streptococcus agalactiae; test: Antibacterial activity against drug-resistant Streptococcus agalactiae B1 after 18 to 20 hrs by agar dilution method; format: functional; procedure, shortened: as §3
[8] = tested on: Enterococcus faecalis; test: Antibacterial activity against vancomycin-resistant Enterococcus faecalis MS29016 after 18 to 20 hrs by agar dilution method; format: functional; procedure, shortened: as §3
[9] = tested on: Staphylococcus aureus; test: Antibacterial activity against methicillin-resistant Staphylococcus aureus MS29202 after 18 to 20 hrs by agar dilution method; format: functional; procedure, shortened: as §3
[10] = Hemolytic activity in rabbit RBC at 2 uM after 20 mins relative to control; format: ADME, cell-based, Oryctolagus cuniculus, Erythrocyte; details: rabbit red blood cells (erythrocytes), read-out: Activity; procedure, shortened: as §2
[11] = tested on: Escherichia coli; test: Antibacterial activity against drug-sensitive Escherichia coli K-12 W3110 after 20 hrs by liquid microdilution method; format: functional; details: K-12 substr. W3110, 20 h; procedure, shortened: as §1
[12] = Lipophilicity, log P of the compound; format: physicochemical; details: octanol/water
[13] = tested on: Bacillus subtilis; test: Antibacterial activity against drug-sensitive Bacillus subtilis 168 after 20 hrs by liquid microdilution method; format: functional; details: subsp. subtilis str. 168, 20 h; procedure, shortened: as §1
[14] = Hemolytic activity in rabbit RBC at 5 uM after 20 mins relative to control; format: ADME, cell-based, Oryctolagus cuniculus, Erythrocyte; details: rabbit red blood cells (erythrocytes), read-out: Activity; procedure, shortened: as §2
[15] = tested on: Salmonella typhimurium; test: Antibacterial activity against drug-sensitive Salmonella typhimurium LT2 after 20 hrs by liquid microdilution method; format: functional, Salmonella enterica subsp. enterica serovar Typhimurium; details: Salmonella enterica, LT2, 20 h; procedure, shortened: as §1
[16] = Hemolytic activity in rabbit RBC at 20 uM after 20 mins relative to control; format: ADME, cell-based, Oryctolagus cuniculus, Erythrocyte; details: rabbit red blood cells (erythrocytes), read-out: Activity; procedure, shortened: as §2
[17] = tested on: Staphylococcus aureus; test: Antibacterial activity against methicillin-sensitive Staphylococcus aureus FDA 209P after 20 hrs by liquid microdilution method; format: functional; procedure, shortened: as §1

Compound | MIC [1] [µM] | hemolysis at 20 min, 10 µM [2] [%] | MIC [3] [µM] | hemolysis at 20 min, 50 µM [4] [%] | MIC [5] [µM] | hemolysis at 20 min, 1 µM [6] [%] | MIC [7] [µM] | MIC [8] [µM] | MIC [9] [µM] | hemolysis at 20 min, 2 µM [10] [%] | MIC [11] [µM] | logP [12] | MIC [13] [µM] | hemolysis at 20 min, 5 µM [14] [%] | MIC [15] [µM] | hemolysis at 20 min, 20 µM [16] [%] | MIC [17] [µM]
NC(Cc1ccccc1)c1cn(C[C@H]2O[C@@H]3O[C@H]4[C@H](O)[C@@H](O)[C@@H](O[C@H]5[C@H](O)[C@@H](O)[C@@H](O[C@H]6[C@H](O)[C@@H](O)[C@@H](O[C@H]7[C@H](O)[C@@H](O)[C@@H](O[C@H]8[C@H](O)[C@@H](O)[C@@H](O[C@H]9[C@H](O)[C@@H](O)[C@@H](O[C@H]2[C@H](O)[C@H]3O)O[C@@H]9Cn2cc(C(N)Cc3ccccc3)nn2)O[C@@H]8Cn2cc(C(N)Cc3ccccc3)nn2)O[C@@H]7Cn2cc(C(N)Cc3ccccc3)nn2)O[C@@H]6Cn2cc(C(N)Cc3ccccc3)nn2)O[C@@H]5Cn2cc(C(N)Cc3ccccc3)nn2)O[C@@H]4Cn2cc(C(N)Cc3ccccc3)nn2)nn1 (stereo not given in full) | > 41 | 6 | 21 (≈ 48.9 µg/mL) | 4 | > 41 | 5 | 21 (≈ 48.9 µg/mL) | > 41 | 41 (≈ 95.4 µg/mL) | 4 | 21 (≈ 48.9 µg/mL) | -0.67 | 5 (≈ 11.6 µg/mL) | 3 | > 41 | 4 | 21 (≈ 48.9 µg/mL)
O[C@@H]1[C@@H](O)[C@H]2O[C@H]3[C@H](O)[C@@H](O)[C@@H](O[C@H]4[C@H](O)[C@@H](O)[C@@H](O[C@H]5[C@H](O)[C@@H](O)[C@@H](O[C@H]6[C@H](O)[C@@H](O)[C@@H](O[C@H]7[C@H](O)[C@@H](O)[C@@H](O[C@H]8[C@H](O)[C@@H](O)[C@@H](O[C@@H]1[C@@H](Cn1cc(CNCc9ccccc9)nn1)O2)O[C@@H]8Cn1cc(CNCc2ccccc2)nn1)O[C@@H]7Cn1cc(CNCc2ccccc2)nn1)O[C@@H]6Cn1cc(CNCc2ccccc2)nn1)O[C@@H]5Cn1cc(CNCc2ccccc2)nn1)O[C@@H]4Cn1cc(CNCc2ccccc2)nn1)O[C@@H]3Cn1cc(CNCc2ccccc2)nn1 | 21 (≈ 48.9 µg/mL) | 2 | 41 (≈ 95.4 µg/mL) | 11 | > 41 | 2 | 21 (≈ 48.9 µg/mL) | 41 (≈ 95.4 µg/mL) | 41 (≈ 95.4 µg/mL) | 4 | 21 (≈ 48.9 µg/mL) | -0.26 | 5 (≈ 11.6 µg/mL) | 4 | 21 (≈ 48.9 µg/mL) | 3 | 5 (≈ 11.6 µg/mL)
CCCCCCC(N)c1cn(C[C@H]2O[C@@H]3O[C@H]4[C@H](O)[C@@H](O)[C@@H](O[C@H]5[C@H](O)[C@@H](O)[C@@H](O[C@H]6[C@H](O)[C@@H](O)[C@@H](O[C@H]7[C@H](O)[C@@H](O)[C@@H](O[C@H]8[C@H](O)[C@@H](O)[C@@H](O[C@H]9[C@H](O)[C@@H](O)[C@@H](O[C@H]2[C@H](O)[C@H]3O)O[C@@H]9Cn2cc(C(N)CCCCCC)nn2)O[C@@H]8Cn2cc(C(N)CCCCCC)nn2)O[C@@H]7Cn2cc(C(N)CCCCCC)nn2)O[C@@H]6Cn2cc(C(N)CCCCCC)nn2)O[C@@H]5Cn2cc(C(N)CCCCCC)nn2)O[C@@H]4Cn2cc(C(N)CCCCCC)nn2)nn1 (stereo not given in full) | 21 (≈ 48 µg/mL) | 109 | 21 (≈ 48 µg/mL) | 118 | 42 (≈ 96 µg/mL) | 10 | 10 (≈ 22.8 µg/mL) | 21 (≈ 48 µg/mL) | 10 (≈ 22.8 µg/mL) | 37 | 10 (≈ 22.8 µg/mL) | -0.18 | 5 (≈ 11.4 µg/mL) | 101 | 10 (≈ 22.8 µg/mL) | 113 | 3 to 10 (≈ 6.85 to 22.8 µg/mL)
CCC(C)CCCCC(=O)N[C@@H](CCN)C(=O)N[C@H](C(=O)N[C@@H](CCN)C(=O)N[C@H]1CCNC(=O)[C@H]([C@@H](C)O)NC(=O)[C@H](CCN)NC(=O)[C@H](CCN)NC(=O)[C@H](CC(C)C)NC(=O)[C@@H](Cc2ccccc2)NC(=O)[C@H](CCN)NC1=O)[C@@H](C)O (stereo not given in full) ({Octanoyl(6-Me)}-[Dab]T[Dab][Dab][Dab][dF]L[Dab][Dab]T; lactam 4-C) | 1 (≈ 1.2 µg/mL) |  |  |  |  |  |  |  |  |  | 1 (≈ 1.2 µg/mL) |  | 6 (≈ 7.22 µg/mL) |  | 1 (≈ 1.2 µg/mL) |  | 23 (≈ 27.7 µg/mL)
NCCCCCCCc1cn(C[C@H]2O[C@@H]3O[C@H]4[C@H](O)[C@@H](O)[C@@H](O[C@H]5[C@H](O)[C@@H](O)[C@@H](O[C@H]6[C@H](O)[C@@H](O)[C@@H](O[C@H]7[C@H](O)[C@@H](O)[C@@H](O[C@H]8[C@H](O)[C@@H](O)[C@@H](O[C@H]9[C@H](O)[C@@H](O)[C@@H](O[C@H]2[C@H](O)[C@H]3O)O[C@@H]9Cn2cc(CCCCCCCN)nn2)O[C@@H]8Cn2cc(CCCCCCCN)nn2)O[C@@H]7Cn2cc(CCCCCCCN)nn2)O[C@@H]6Cn2cc(CCCCCCCN)nn2)O[C@@H]5Cn2cc(CCCCCCCN)nn2)O[C@@H]4Cn2cc(CCCCCCCN)nn2)nn1 | > 42 | 3 | 21 (≈ 48 µg/mL) | 3 | > 42 | 3 | 42 (≈ 96 µg/mL) | > 42 | 42 (≈ 96 µg/mL) | 1 | > 42 | -0.43 | 5 (≈ 11.4 µg/mL) | 4 | > 42 | 4 | 3 to 21 (≈ 6.85 to 48 µg/mL)
O[C@@H]1[C@@H](O)[C@H]2O[C@H]3[C@H](O)[C@@H](O)[C@@H](O[C@H]4[C@H](O)[C@@H](O)[C@@H](O[C@H]5[C@H](O)[C@@H](O)[C@@H](O[C@H]6[C@H](O)[C@@H](O)[C@@H](O[C@H]7[C@H](O)[C@@H](O)[C@@H](O[C@H]8[C@H](O)[C@@H](O)[C@@H](O[C@@H]1[C@@H](Cn1cc(CNCC9CC9)nn1)O2)O[C@@H]8Cn1cc(CNCC2CC2)nn1)O[C@@H]7Cn1cc(CNCC2CC2)nn1)O[C@@H]6Cn1cc(CNCC2CC2)nn1)O[C@@H]5Cn1cc(CNCC2CC2)nn1)O[C@@H]4Cn1cc(CNCC2CC2)nn1)O[C@@H]3Cn1cc(CNCC2CC2)nn1 | > 45 | 0 |  | 0 |  | 0 |  |  |  | 0 | > 45 | -1.4 | > 45 | 0 | > 45 | 0 | > 45
CC(C)CCCNCc1cn(C[C@H]2O[C@@H]3O[C@H]4[C@H](O)[C@@H](O)[C@@H](O[C@H]5[C@H](O)[C@@H](O)[C@@H](O[C@H]6[C@H](O)[C@@H](O)[C@@H](O[C@H]7[C@H](O)[C@@H](O)[C@@H](O[C@H]8[C@H](O)[C@@H](O)[C@@H](O[C@H]9[C@H](O)[C@@H](O)[C@@H](O[C@H]2[C@H](O)[C@H]3O)O[C@@H]9Cn2cc(CNCCCC(C)C)nn2)O[C@@H]8Cn2cc(CNCCCC(C)C)nn2)O[C@@H]7Cn2cc(CNCCCC(C)C)nn2)O[C@@H]6Cn2cc(CNCCCC(C)C)nn2)O[C@@H]5Cn2cc(CNCCCC(C)C)nn2)O[C@@H]4Cn2cc(CNCCCC(C)C)nn2)nn1 | 5 (≈ 11.4 µg/mL) | 15 | 10 (≈ 22.8 µg/mL) | 56 | > 42 | 5 | 5 (≈ 11.4 µg/mL) | 42 (≈ 96 µg/mL) | 21 (≈ 48 µg/mL) | 5 | 10 (≈ 22.8 µg/mL) | -0.15 | 3 (≈ 6.85 µg/mL) | 7 | 10 (≈ 22.8 µg/mL) | 23 | 3 to 10 (≈ 6.85 to 22.8 µg/mL)
CC(C)C[C@@H]1NC(=O)[C@H](CCCN)NC(=O)[C@H](C(C)C)NC(=O)[C@@H]2CCCN2C(=O)[C@@H](Cc2ccccc2)NC(=O)[C@H](CC(C)C)NC(=O)[C@H](CCCN)NC(=O)[C@H](C(C)C)NC(=O)[C@@H]2CCCN2C(=O)[C@@H](Cc2ccccc2)NC1=O (cyclo(V[Orn]L[dF]PV[Orn]L[dF]P)) | 56 (≈ 63.9 µg/mL) |  |  |  |  |  |  |  |  |  | 28 (≈ 32 µg/mL) |  |  |  |  |  | 7 (≈ 7.99 µg/mL)
